The record followed here is ChEMBL document CHEMBL1123953, “Studies on prodrugs. 7. Synthesis and antimicrobial activity of 3-formylquinolone derivatives” (J Med Chem, 1988).

Structures are written as SMILES. ≈ marks a conversion by molar mass, not a printed value. Where “and” joins values, the source holds several entries; their conditions need not be identical. Equal values may be shown once.

In data set [1] the test system is Escherichia coli. Put plainly: (§1) Inhibition of growth of Escherichia coli (KC-14) upon oral administration in mice. It counts as functional. A digest of the protocol: (§2)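 Groups of 10 male ddY mice (20 ± 2 g) were inoculated intraperitoneally with 0.5 mL of E. coli KC-14 at 10 or 100 times the 50% lethal dose. Compounds, suspended in 0.5% sodium (carboxymethyl)cellulose, were given orally 1 h postinfection. Survival was scored after 1 week. ED50 is reported with 95% confidence limits.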

In the next data set the test system is Klebsiella pneumoniae. Put plainly: In vitro inhibition of growth of Klebsiella pneumoniae (PC-1602). The format is functional. In a few lines:
(§3)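 Agar dilution using serial 2-fold dilutions in Mueller-Hinton agar, with plate concentrations 0.006 to 100 μg/mL. Inoculum approx. 10^6 cfu/mL. Plates incubated at 37 °C for 18 h. MIC taken as the lowest concentration preventing visible bacterial growth.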

The test system of the next data set is Proteus vulgaris. Put plainly: In vitro inhibition of growth of Proteus vulgaris(OX-19). The format is functional. A digest of the protocol: as §3
The subject of the next data set is Staphylococcus aureus. Put plainly: Inhibition of growth of Staphylococcus aureus (FDA207PJC-1) after incubation at 37 degree Centigrade. It counts as functional. A digest of the protocol:
as §3

Another data set relates to Bacillus subtilis. Put plainly: In vitro inhibition of growth of Bacillus subtilis (ATCC 6633). It counts as functional. A digest of the protocol:
as §3

Data set [2] is described as follows: Area under the curve in concentration/ time. It counts as ADME. A digest of the protocol:
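Mice dosed orally at 50 mg/kg (formyl prodrug at a dose equivalent to 50 mg/kg of parent acid), suspended in 0.5% sodium (carboxymethyl)cellulose. Mice killed by bleeding at 0.5, 1.0, 2.0 and 4.0 h. Blood centrifuged and serum drug levels measured by HPLC. AUC from the serum concentration–time curve, in μg/mL per hour.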

Another data set has as its system Serratia marcescens. Put plainly: In vitro inhibition of growth of Serratia marcescens (IAM1184). The format is functional. In a few lines:
as §3

The next data set deals with Pseudomonas aeruginosa. Put plainly: In vitro inhibition of growth of Pseudomonas aeruginosa(E-2). The format is functional. A digest of the protocol: as §3
The test system of data set [3] is Escherichia coli. Put plainly: In vitro Inhibition of growth of Escherichia coli(KC-14). The format is functional. A digest of the protocol:
as §3

The test system of data set [4] is Escherichia coli. Put plainly: (§4) Inhibition of growth of Escherichia coli (KC-14) upon oral administration in mice(95%CL). It counts as functional. In a few lines: (§5)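 Male ddY mice (20 ± 2 g, groups of 10) infected intraperitoneally with 0.5 mL of E. coli KC-14 dilution at 10 or 100 times the 50% lethal dose. Compounds suspended in 0.5% sodium (carboxymethyl)cellulose and given orally 1 h postinfection. Survival scored after 1 week. ED50 derived with 95% confidence limits.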

Data set [5] relates to Mus musculus. Description: Serum levels in Mice 4 hr after Oral administration of 50 mg/kg; nd= Not detected. The format is functional, organism-based. On the set-up: dose 50 mg/kg. In a few lines:
(§6)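 Mice dosed orally at 50 mg/kg, suspended in 0.5% sodium (carboxymethyl)cellulose; prodrugs given at a dose equivalent to 50 mg/kg of parent acid. Mice killed by bleeding at 0.5, 1.0, 2.0 and 4.0 h, and serum obtained by centrifugation. Serum analysed by HPLC, eluting with 5% AcOH/MeOH (70/30). Values given with standard deviation.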

Data set [6] relates to Mus musculus. Description: Serum levels in Mice 0.5 hr after Oral administration of 50 mg/kg; nd= Not detected. On the set-up: dose 50 mg/kg. It counts as functional, organism-based. A digest of the protocol:
as §6

Data set [7] concerns Mus musculus. The description is as §1. It counts as functional. In a few lines: as §2
The subject of data set [8] is Mus musculus. Put plainly: Serum levels in Mice 1 hr after Oral administration of 50 mg/kg; nd= Not detected. It counts as functional, organism-based. On the set-up: dose 50 mg/kg. A digest of the protocol:
as §6

For data set [9], the system named is Mus musculus. Description: Serum levels in Mice 2 hr after Oral administration of 50 mg/kg; nd= Not detected. The format is functional, organism-based. Also noted: dose 50 mg/kg. In a few lines:
as §6

For data set [10], the system named is Mus musculus. Described as §4. It counts as functional. A digest of the protocol:
as §5

Setting [11] is: Klebsiella pneumoniae, read-out: MIC.
Where [12] appears, read: Proteus vulgaris, read-out: MIC.
Setting [13] is: Staphylococcus aureus, read-out: MIC.

On to `CCn1cc(C(=O)O)c(=O)c2cc(F)c(N3CCN(C)CC3)cc21` [PEFLOXACIN], for which the 50% effective dose (ED50) (as a rule, the midpoint of the dose-response relation) came out at 1.67 mg/kg in the data set on Escherichia coli [1] and 1.67 mg/kg with Escherichia coli [1] (Escherichia coli, po). Besides, the MIC – broadly, the lowest concentration that inhibits growth of the organism – in the data set on Klebsiella pneumoniae was found to be 0.05 µg/mL (≈ 0.15 µM); in the data set with Klebsiella pneumoniae (setting [11]) it was 0.05 µg/mL (≈ 0.15 µM); with Proteus vulgaris, 0.05 µg/mL (≈ 0.15 µM); in the data set with Proteus vulgaris (setting [12]), 0.05 µg/mL (≈ 0.15 µM); with Staphylococcus aureus, 0.39 µg/mL (≈ 1.17 µM); in the data set on Staphylococcus aureus (setting [13]), 0.39 µg/mL (≈ 1.17 µM).

Take `CCn1cc(C(=O)O)c(=O)c2cc(F)c(N3CCNCC3)cc21` [NORFLOXACIN]: the minimum inhibitory concentration (MIC) came to 0.2 µg/mL (≈ 0.626 µM) in the data set on Bacillus subtilis; 0.2 µg/mL (≈ 0.626 µM) against Serratia marcescens; 0.05 µg/mL (≈ 0.157 µM) in the data set with Klebsiella pneumoniae (setting [11]); 0.05 µg/mL (≈ 0.157 µM) in the data set on Proteus vulgaris (setting [12]); 0.2 µg/mL (≈ 0.626 µM) in the data set with Staphylococcus aureus (setting [13]); 0.78 µg/mL (≈ 2.44 µM) with Pseudomonas aeruginosa. The same compound showed an MIC against Escherichia coli [3] of 0.1 µg/mL (≈ 0.313 µM). For the same compound, the AUC in [2] is 0.98 µg/mL/h and 1.77 µg/mL/h. In the data set with Escherichia coli [4], this compound yielded an ED50 of 7.68 mg/kg.

On to `CCn1cc(C=O)c(=O)c2cc(F)c(N3CCNCC3)cc21`, for which the minimal inhibitory concentration (MIC) in the data set with Bacillus subtilis was 12.5 µg/mL (≈ 41.2 µM); against Serratia marcescens, below 100 µg/mL; in the data set with Klebsiella pneumoniae (setting [11]), 3.12 µg/mL (≈ 10.3 µM); with Proteus vulgaris (setting [12]), 6.25 µg/mL (≈ 20.6 µM); in the data set on Staphylococcus aureus (setting [13]), below 100 µg/mL; against Pseudomonas aeruginosa, below 100 µg/mL. Also, in the data set on Escherichia coli [3], the lowest concentration to inhibit growth (MIC) was 12.5 µg/mL (≈ 41.2 µM). In addition, the Serum level result in the data set on Mus musculus [5], with Mus musculus [6], in the data set with Mus musculus [8] and in the data set on Mus musculus [9] was “Not detected” each time. In the data set on Mus musculus [7], this compound yielded a 50% effective dose (ED50) of 2.53 mg/kg.

On to `CCn1cc(C=O)c(=O)c2cc(F)c(N3CCN(C)CC3)cc21`, for which the minimal inhibitory concentration (MIC) is 3.13 µg/mL (≈ 9.86 µM) in the data set on Bacillus subtilis; 12.5 µg/mL (≈ 39.4 µM) in the data set with Serratia marcescens; 1.56 µg/mL (≈ 4.92 µM) in the data set with Klebsiella pneumoniae (setting [11]); 1.56 µg/mL (≈ 4.92 µM) against Proteus vulgaris; 12.5 µg/mL (≈ 39.4 µM) with Staphylococcus aureus (setting [13]); below 25 µg/mL in the data set with Pseudomonas aeruginosa. The compound further showed an MIC in the data set with Escherichia coli [3] of 6.25 µg/mL (≈ 19.7 µM). In the data set with Mus musculus [10], this compound returned an ED50 of 0.84 mg/kg.

Turning to `O=Cc1cn(C2CC2)c2cc(N3CCNCC3)c(F)cc2c1=O`, the MIC against Bacillus subtilis was determined as 6.25 µg/mL (≈ 19.8 µM); with Serratia marcescens it was 12.5 µg/mL (≈ 39.6 µM); with Klebsiella pneumoniae (setting [11]), 12.5 µg/mL (≈ 39.6 µM); with Proteus vulgaris (setting [12]), 3.13 µg/mL (≈ 9.93 µM); in the data set on Staphylococcus aureus (setting [13]), 25 µg/mL (≈ 79.3 µM); against Pseudomonas aeruginosa it was 50 µg/mL (≈ 159 µM). For the same compound, 3.13 µg/mL (≈ 9.93 µM) was the least that counted as inhibitory with Escherichia coli [3] (MIC). Also, the 50% effect level in the data set with Mus musculus [7] (ED50) was put at a dose of 0.49 mg/kg.
